# Measurements taken from ChEMBL document CHEMBL3124885, “Discovery of 7-tetrahydropyran-2-yl chromans: β-site amyloid precursor protein cleaving enzyme 1 (BACE1) inhibitors that reduce amyloid β-protein (Aβ) in the central nervous system” (J Med Chem, 2014).
# Columns and labels:
# [1] = Drug uptake in Hartley guinea pig CSF at 60 mg/kg, po measured at 12 hrs; assay type: ADME, organism-based, Cavia porcellus, Cerebrospinal fluid; design: dose 60 mg/kg, route oral; details: read-out: Drug uptake
# Summary of the method: (§1)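 Male Hartley guinea pigs, oral dosing (CMC/Tween/citrate suspension or PEG/EtOH/H₂O solution), six or eight animals per cohort; CSF drug concentration (nM) measured at each time point.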
# [2] = Drug uptake in Hartley guinea pig CSF at 60 mg/kg, po measured at 8 hrs; assay type: ADME, organism-based, Cavia porcellus, Cerebrospinal fluid; design: dose 60 mg/kg, route oral; details: read-out: Drug uptake; summary of the method: as §1
# [3] = Ratio of unbound drug level in brain to plasma in Hartley guinea pig at 60 mg/kg, po measured at 12 hrs; assay type: ADME, organism-based, Cavia porcellus; design: dose 60 mg/kg, route oral; details: brain and plasma (unbound), read-out: K(p,uu,brain)
# Summary of the method: (§2)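 Male Hartley guinea pigs given single oral doses of 30, 60 or 100 mg/kg in 1% CMC/0.5% Tween/5 mM citrate in H₂O, 6–8 animals per cohort. Plasma, brain and CSF sampled at 1–12 h; free brain to free plasma ratio computed.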
# [4] = Ratio of unbound drug level in brain to plasma in Hartley guinea pig at 60 mg/kg, po measured at 8 hrs; assay type: ADME, organism-based, Cavia porcellus; design: dose 60 mg/kg, route oral; details: brain and plasma (unbound), read-out: K(p,uu,brain); summary of the method: as §2
# [5] = Ratio of unbound drug level in brain to plasma in Hartley guinea pig at 30 mg/kg, po measured at 3 hrs; assay type: ADME, organism-based, Cavia porcellus; design: dose 30 mg/kg, route oral; details: brain and plasma (unbound), read-out: K(p,uu,brain); summary of the method: as §2
# [6] = Fraction unbound in Hartley guinea pig brain at 60 mg/kg, po measured at 8 hrs; assay type: ADME, organism-based, Cavia porcellus; design: dose 60 mg/kg, route oral; details: in vivo
# [7] = Fraction unbound in Hartley guinea pig brain at 60 mg/kg, po measured at 12 hrs; assay type: ADME, organism-based, Cavia porcellus; design: dose 60 mg/kg, route oral; details: in vivo
# [8] = Unbound plasma concentration in Hartley guinea pig at 30 mg/kg, po measured at 3 hrs; assay type: ADME, organism-based, Cavia porcellus; design: dose 30 mg/kg, route oral; details: in vivo
# Summary of the method: (§3)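 Male Hartley guinea pigs were dosed orally at 30, 60 or 100 mg/kg, with six or eight animals per cohort. The vehicle was either a suspension in 1% CMC/0.5% Tween/5 mM citrate in H₂O or a 40/10/50 PEG/EtOH/H₂O solution, depending on compound. Unbound plasma concentration was sampled at 1–12 h post-dose alongside brain, CSF and CSF Aβ₁₋₄₀.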
# Plasma [9] = experiment: Unbound plasma concentration in cynomolgus monkey at 0.5 mg/kg, iv and 100 mg/kg, po measured at 2 hrs; assay type: ADME, organism-based, Macaca fascicularis; details: in vivo
# Summary of the method: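 Female cynomolgus monkeys, three per dosing route, received 0.5 mg/kg iv and 100 mg/kg po. Unbound plasma concentration was reported at 2 h and 4 h post-dose.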
# Cynomolgus monkey = experiment: Hepatic clearance in cynomolgus monkey at 0.5 mg/kg, iv; assay type: ADME, organism-based, Macaca fascicularis, Liver; design: dose 0.5 mg/kg, route intravenous; details: in vivo
# [10] = Intrinsic clearance in cynomolgus monkey hepatocytes at 2 uM after 60 to 120 mins; assay type: ADME, cell-based, Macaca fascicularis, Hepatocyte; details: read-out: CLH
# [11] = Drug uptake in Hartley guinea pig CSF at 60 mg/kg, po measured at 1 hr; assay type: ADME, organism-based, Cavia porcellus, Cerebrospinal fluid; design: dose 60 mg/kg, route oral; details: read-out: Drug uptake; summary of the method: as §1
# Cavia porcellus = experiment: Hepatic clearance in Hartley guinea pig at 3 mg/kg, iv; assay type: ADME, organism-based, Liver; design: dose 3 mg/kg, route intravenous; details: in vivo
# [12] = Clearance in Hartley guinea pig liver microsomes at 1 uM after 20 mins by LC-MS/MS analysis in presence of NADPH; assay type: ADME, Cavia porcellus, Microsome; details: read-out: CLH
# [13] = Intrinsic clearance in Hartley guinea pig hepatocytes at 2 uM after 60 to 120 mins; assay type: ADME, cell-based, Cavia porcellus, Hepatocyte; details: read-out: CLH
# [14] = Drug uptake in Sprague-Dawley rat CSF at 60 mg/kg, po measured at 12 hrs; assay type: ADME, organism-based, Cerebrospinal fluid; design: dose 60 mg/kg, route oral; details: read-out: Drug uptake
# Summary of the method: (§4)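 Male Sprague−Dawley rats dosed orally at 60 mg/kg in 1% CMC/0.5% Tween/5 mM citrate in H₂O; CSF compound concentration (nM) at 1–12 h.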
# [15] = Drug uptake in Sprague-Dawley rat CSF at 60 mg/kg, po measured at 8 hrs; assay type: ADME, organism-based, Cerebrospinal fluid; design: dose 60 mg/kg, route oral; details: read-out: Drug uptake; summary of the method: as §4
# [16] = Drug uptake in Sprague-Dawley rat CSF at 60 mg/kg, po measured at 5 hrs; assay type: ADME, organism-based, Cerebrospinal fluid; design: dose 60 mg/kg, route oral; details: read-out: Drug uptake; summary of the method: as §4
# Brain [17] = experiment: Fraction unbound in Sprague-Dawley rat brain at 60 mg/kg, po measured at 12 hrs; assay type: ADME, organism-based; design: dose 60 mg/kg, route oral; details: in vivo
# Summary of the method: (§5)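 Male Sprague–Dawley rats dosed 60 mg/kg po in 1% CMC/0.5% Tween/5 mM citrate in H₂O; plasma, brain and CSF taken at 1, 3, 5, 8 and 12 h; unbound plasma and brain levels and their ratio determined.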
# Brain [18] = experiment: Fraction unbound in Sprague-Dawley rat brain at 60 mg/kg, po measured at 8 hrs; assay type: ADME, organism-based; design: dose 60 mg/kg, route oral; details: in vivo; summary of the method: as §5
# Plasma [19] = experiment: Unbound plasma concentration in Sprague-Dawley rat at 60 mg/kg, po measured at 12 hrs; assay type: ADME, organism-based; design: dose 60 mg/kg, route oral; details: in vivo
# Summary of the method: (§6)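 Male Sprague-Dawley rats were given a single 60 mg/kg oral dose in 1% CMC/0.5% Tween/5 mM citrate in H₂O. Free plasma concentration was determined at 1, 3, 5, 8 and 12 h. Brain, CSF and CSF Aβ₁₋₄₀ were sampled at the same times.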
# Plasma [20] = experiment: Unbound plasma concentration in Sprague-Dawley rat at 60 mg/kg, po measured at 8 hrs; assay type: ADME, organism-based; design: dose 60 mg/kg, route oral; details: in vivo; summary of the method: as §6
# Plasma [21] = experiment: Unbound plasma concentration in Sprague-Dawley rat at 60 mg/kg, po measured at 5 hrs; assay type: ADME, organism-based; design: dose 60 mg/kg, route oral; details: in vivo; summary of the method: as §6
# [22] = Ratio of unbound drug level in brain to plasma in Hartley guinea pig at 60 mg/kg, po measured at 3 hrs; assay type: ADME, organism-based, Cavia porcellus; design: dose 60 mg/kg, route oral; details: brain and plasma (unbound), read-out: K(p,uu,brain); summary of the method: as §2
# [23] = Drug uptake in Sprague-Dawley rat CSF at 60 mg/kg, po measured at 1 hr; assay type: ADME, organism-based, Cerebrospinal fluid; design: dose 60 mg/kg, route oral; details: read-out: Drug uptake; summary of the method: as §4
# [24] = Ratio of unbound drug level in brain to plasma in Sprague-Dawley rat at 60 mg/kg, po measured at 1 hr; assay type: ADME, organism-based; design: dose 60 mg/kg, route oral; details: brain and plasma (unbound), read-out: K(p,uu,brain); summary of the method: as §5
# Brain [25] = experiment: Fraction unbound in Sprague-Dawley rat brain at 60 mg/kg, po measured at 3 hrs; assay type: ADME, organism-based; design: dose 60 mg/kg, route oral; details: in vivo; summary of the method: as §5
# Brain [26] = experiment: Fraction unbound in Sprague-Dawley rat brain at 60 mg/kg, po measured at 1 hr; assay type: ADME, organism-based; design: dose 60 mg/kg, route oral; details: in vivo; summary of the method: as §5
# [27] = Intrinsic clearance in CD-1 mouse hepatocytes at 2 uM after 60 to 120 mins; assay type: ADME, cell-based, Hepatocyte; details: read-out: CLH
# [28] = Solubility of the compound at pH 7.2; assay type: physicochemical; details: buffer
# [29] = Ratio of unbound drug level in brain to plasma in CD-1 mouse measured at 4 hrs; assay type: ADME; details: CD-1, mouse, read-out: K(p,uu,brain)
# Summary of the method: (§7)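 Male CD-1 mice given 10 mg/kg po, 3 per cohort; plasma and brain collected at 1 and 4 h. Free brain/plasma ratio from unbound concentrations; coverage ratio = free brain concentration divided by HEK293 Aβ₁₋₄₀ cell IC50.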
# Brain [30] = experiment: Fraction unbound in CD-1 mouse brain at 10 mg/kg, po measured at 4 hrs; assay type: ADME, organism-based; design: dose 10 mg/kg, route oral; details: in vivo
# Summary of the method: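 Male CD-1 mice, 3 per cohort, dosed 10 mg/kg orally; brains harvested at 1 and 4 h.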
# [31] = Ratio of unbound drug level in brain to plasma in CD-1 mouse measured at 1 hr; assay type: ADME; details: mouse, 1 h; summary of the method: as §7
# Plasma [32] = experiment: Unbound plasma concentration in CD-1 mouse at 3 mg/kg, iv and 10 mg/kg, po measured at 1 hr; assay type: ADME, organism-based; details: in vivo
# Summary of the method: (§8)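 Male CD-1 mice, 3 per cohort, dosed 3 mg/kg iv and 10 mg/kg po; plasma drawn at 1 and 4 h, brains harvested from oral groups only. Formulations varied by compound: 40% PEG 400/10% EtOH/50% H₂O; 30% captisol in H₂O; iv 50 mM citrate in saline (pH 4); po 1% CMC/0.5% Tween/5 mM citrate in H₂O.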
# Mus musculus = experiment: Hepatic clearance in CD-1 mouse at 3 mg/kg, iv; assay type: ADME, organism-based, Liver; design: dose 3 mg/kg, route intravenous; details: in vivo; summary of the method: as §8
# [33] = Unbound plasma concentration in Hartley guinea pig at 60 mg/kg, po measured at 3 hrs; assay type: ADME, organism-based, Cavia porcellus; design: dose 60 mg/kg, route oral; details: in vivo; summary of the method: as §3
compound,measurement,setting,value
CN1C(=O)[C@]2(N=C1N)c1cc(-c3cccnc3F)ccc1O[C@H]1CCOC[C@@H]12,concentration at 12 h,[1],2.6 nM
same,concentration at 8 h,[2],1.6 nM
same,Kp uu at 12 h,[3],> 3.7
same,Kp uu at 8 h,[4],> 1.7
same,Kp uu at 3 h,[5],1.6
same,Drug uptake(free),[6],5.2 nM
same,Drug uptake(free),[7],11 nM
same,Cp(f),[8],5.8 nM
same,Cp(f),Plasma [9],3200 nM
same,CLH,Cynomolgus monkey,22 mL/min/kg
same,CLint scaled at 2 µM,[10],5.8 mL/min/kg
same,concentration at 1 h,[11],69 nM
same,CLH,Cavia porcellus,110 mL/min/kg
same,CLint scaled at 1 µM,[12],17 mL/min/kg
same,CLint scaled at 2 µM,[13],9.7 mL/min/kg
same,concentration at 12 h,[14],85 nM
same,concentration at 8 h,[15],130 nM
same,concentration at 5 h,[16],200 nM
same,Drug uptake(free),Brain [17],46 nM
same,Drug uptake(free),Brain [18],84 nM
same,Cp(f),Plasma [19],960 nM
same,Cp(f),Plasma [20],1700 nM
same,Cp(f),Plasma [21],2700 nM
same,Kp uu at 3 h,[22],1.5
same,concentration at 1 h,[23],290 nM
same,Kp uu at 1 h,[24],0.022
same,Drug uptake(free),Brain [25],66 nM
same,Drug uptake(free),Brain [26],68 nM
same,CLint scaled at 2 µM,[27],36 mL/min/kg
same,solubility,[28],220 µg/mL
same,Kp uu at 4 h,[29],0.19
same,Drug uptake(free),Brain [30],15 nM
same,"K(p,uu,brain)",[31],0.08
same,Cp(f),Plasma [32],300 nM
same,CLH,Mus musculus,41 mL/min/kg
same,Cp(f),[33],23 nM
